# Assay results: article PMC5760825 (Journal of Pharmaceutical Analysis, 2011)
# Read-outs that look alike come from different tables or passages of the source.
# Columns and labels:
# [1] = type: in vitro ADME, human; settings: for Stability, Accuracy (% of nominal conc.): plasma
# Outline: (§1)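 Glucosamine was spiked into blank human matrix at low and high QC levels: plasma 0.020 and 1.66 μg/mL, urine 2.21 and 42.7 μg/mL, n=2. Freeze-thaw used 24 h at −20 °C, thawing at room temperature and 12 h refreezing, up to three cycles. Short-term storage was 8 h at room temperature and long-term storage up to 60 days at −20 °C. Samples were compared with fresh references and accuracy given as found versus nominal.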
# [2] = cited from earlier work
# [3] = type: in vivo, human (healthy Chinese volunteers); settings: n=10; for Urine excretion (% of dose): single oral dose 1000 mg, mean±SD
# [4] = type: in vivo, human (healthy Chinese volunteers); settings: for Cmax: plasma
# Outline: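 Open-label, randomized, parallel-group study. Thirty healthy volunteers (5 men, 5 women per group) took single oral doses of 500, 1000 or 1500 mg glucosamine sulfate, as dispersible tablets, with 250 mL water after an overnight fast. The 500 mg group continued at 500 mg t.i.d. for 7 days, with troughs on days 4–7. Heparinized plasma was taken from 0 to 24 h. Cmax came from the observed curves, other parameters from non-compartmental analysis, and group differences from ANOVA.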
# [5] = type: in vitro ADME, human; settings: urine
# Outline: as §1
# [6] = before administration, Chinese volunteers
# [7] = before administration, Chinese volunteers, n=30
# [8] = multiple doses 500 mg t.i.d., 7th day, mean±SD, n=10
# [9] = single oral dose 500 mg, mean±SD, n=10
# [10] = single oral dose 1000 mg, mean±SD, n=10
# [11] = single oral dose 1500 mg, mean±SD, n=10
substance,measurement,setting,value
2-amino-2-deoxy-D-glucose [glucosamine],"Stability, Accuracy (% of nominal conc.)","[1]; 0.020 μg/mL, Freeze-thaw (n=3)",100.0%
same,"Stability, Accuracy (% of nominal conc.)","[1]; 0.020 μg/mL, Long-term after 60 d (−20 °C)",90.0%
same,"Stability, Accuracy (% of nominal conc.)","[1]; 1.660 μg/mL, Freeze-thaw (n=3)",105.2%
same,"Stability, Accuracy (% of nominal conc.)","[1]; 1.660 μg/mL, Long-term after 60 d (−20 °C)",106.6%
same,"Stability, Accuracy (% of nominal conc.)","[1]; 1.660 μg/mL, Short-term after 8 h (25 °C)",98.4%
same,stability in plasma and urine under different storage conditions,"[1]; three freeze-thaw cycles, 8 h bench-top, −20 °C up to 2 months, plasma and urine",stable
same,"plasma glucosamine baseline levels, mean value",[2]; Caucasian volunteers,45.3 ng/mL
same,Endogenous level of glucosamine in human plasma,[2]; human plasma,10 to 200 ng/mL
same,"urine glucosamine levels (baseline), mean",[3]; [6],4.96 ± 1.74 µg/mL
same,"urine glucosamine levels (baseline), range",[3]; [6],2.79 to 8.07 µg/mL
same,Urine excretion (% of dose),[3]; 0–3 h after dosing,0.434±0.300%
same,Urine excretion (% of dose),[3]; 0–6 h after dosing,1.39±1.45%
same,Urine excretion (% of dose),[3]; 0–10 h after dosing,1.83±1.84%
same,Urine excretion (% of dose),[3]; 0–14 h after dosing,1.90±1.86%
same,Urine excretion (% of dose),[3]; 0–24 h after dosing,1.99±1.86%
same,accumulation after multiple doses,[4]; 500 mg t.i.d. for 7 consecutive days vs single dose,no significant accumulation effects
same,dose linearity of absorption (dose-normalized AUC and Cmax),"[4]; 1500 mg vs 500 and 1000 mg dose groups, P<0.05",non-linear absorption at higher doses
same,time at which peak concentration was reached,"[4]; after oral administration, all dose groups",about 2 h
same,"plasma glucosamine baseline levels, mean",[4]; [7],16.7 ± 26.9 ng/mL
same,"plasma glucosamine baseline levels, range",[4]; [7],0 to 120 ng/mL
same,AUC0–10,[4]; [8],1020 ± 240 ng·h/mL
same,AUC0–∞,[4]; [8],1020 ± 240 ng·h/mL
same,AUCss,[4]; [8],1000 ± 240 ng·h/mL
same,Css_av,[4]; [8],125 ± 31 ng/mL
same,Css_min,[4]; [8],59 ± 56 ng/mL
same,DF,[4]; [8],1.90±0.93%
same,MRT0–10,[4]; [8],2.70 ± 0.34 h
same,Tmax,[4]; [8],1.90 ± 1.10 h
same,t1/2,[4]; [8],1.41 ± 0.76 h
same,Cmax,[4]; [8],294 ± 76 ng/mL
same,time at which plasma glucosamine was eliminated to the baseline level,[4]; post-dosing,about 10 h
same,AUC0–10,[4]; [9],1420 ± 200 ng·h/mL
same,AUC0–∞,[4]; [9],1430 ± 210 ng·h/mL
same,MRT0–10,[4]; [9],3.18 ± 0.71 h
same,Tmax,[4]; [9],2.60 ± 1.39 h
same,t1/2,[4]; [9],1.17 ± 0.40 h
same,AUC0–10,[4]; [10],3370 ± 1020 ng·h/mL
same,AUC0–∞,[4]; [10],3420 ± 1010 ng·h/mL
same,MRT0–10,[4]; [10],3.57 ± 0.24 h
same,Tmax,[4]; [10],2.70 ± 0.86 h
same,t1/2,[4]; [10],1.32 ± 0.35 h
same,Cmax,[4]; [10],795 ± 280 ng/mL
same,AUC0–10,[4]; [11],4030 ± 1280 ng·h/mL
same,AUC0–∞,[4]; [11],4180 ± 1400 ng·h/mL
same,MRT0–10,[4]; [11],3.30 ± 0.61 h
same,Tmax,[4]; [11],1.90 ± 0.84 h
same,t1/2,[4]; [11],1.36 ± 0.94 h
same,Cmax,[4]; [11],925 ± 280 ng/mL
same,"Stability, Accuracy (% of nominal conc.)","[5]; 2.21 μg/mL, Freeze-thaw (n=3)",106.6%
same,"Stability, Accuracy (% of nominal conc.)","[5]; 2.21 μg/mL, Long-term after 60 d (−20 °C)",99.2%
same,"Stability, Accuracy (% of nominal conc.)","[5]; 2.21 μg/mL, Short-term after 8 h (25 °C)",104.2%
same,"Stability, Accuracy (% of nominal conc.)","[5]; 42.7 μg/mL, Freeze-thaw (n=3)",105.3%
same,"Stability, Accuracy (% of nominal conc.)","[5]; 42.7 μg/mL, Long-term after 60 d (−20 °C)",103.7%
same,"Stability, Accuracy (% of nominal conc.)","[5]; 42.7 μg/mL, Short-term after 8 h (25 °C)",111.2%
